Test results taken from ChEMBL document CHEMBL1125672, “2-acetylpyridine thiosemicarbazones. 13. Derivatives with antifilarial activity” (1991).

Columns and labels:
Acanthocheilonema viteae [1] = assay: anti-filarial Activity was measured against Acanthocheilonema viteae in jirds at 50 mg/kg/day(5 days) dose; assay type: functional
In short: (§1)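 Jirds with established B. pahangi or A. viteae infections were given drug once daily for 5 days by subcutaneous injection, at the maximum tolerated dose and, where supply allowed, graded lower doses. Tolerance was first checked in noninfected jirds with a single 200 mg/kg oral or subcutaneous dose, watching 72 h for excessive weight loss or death. Macrofilarial suppression was the read-out.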

Brugia pahangi [2] = assay: anti-filarial Activity was measured against Brugia pahangi in jirds at 50 mg/kg/day(5 days) dose; assay type: functional; in short: as §1
Acanthocheilonema viteae [3] = assay: anti-filarial Activity was measured against Acanthocheilonema viteae in jirds at 100 mg/kg/day(5 days) dose; assay type: functional; in short: as §1
Brugia pahangi [4] = assay: anti-filarial Activity was measured against Brugia pahangi in jirds at 100 mg/kg/day(5 days) dose; assay type: functional; in short: as §1
Acanthocheilonema viteae [5] = assay: anti-filarial Activity was measured against Acanthocheilonema viteae in jirds at 25 mg/kg/day(5 days) dose; assay type: functional; in short: as §1
Brugia pahangi [6] = assay: anti-filarial Activity was measured against Brugia pahangi in jirds at 200 mg/kg/day(5 days) dose; assay type: functional; in short: as §1
Brugia pahangi [7] = assay: anti-filarial Activity was measured against Brugia pahangi in jirds at 25 mg/kg/day(5 days) dose; assay type: functional; in short: as §1
Acanthocheilonema viteae [8] = assay: anti-filarial Activity was measured against Acanthocheilonema viteae in jirds at 200 mg/kg/day(5 days) dose; assay type: functional; in short: as §1
Brugia pahangi [9] = assay: anti-filarial Activity was measured against Brugia pahangi in jirds at 1.56 mg/kg/day(5 days) dose; assay type: functional; in short: as §1
Acanthocheilonema viteae [10] = assay: anti-filarial Activity was measured against Acanthocheilonema viteae in jirds at 12.5 mg/kg/day(5 days) dose; assay type: functional; in short: as §1
Brugia pahangi [11] = assay: anti-filarial Activity was measured against Brugia pahangi in jirds at 12.5 mg/kg/day(5 days) dose; assay type: functional; in short: as §1
Acanthocheilonema viteae [12] = assay: anti-filarial Activity was measured against Acanthocheilonema viteae in jirds at 6.25 mg/kg/day(5 days) dose; assay type: functional; in short: as §1
Brugia pahangi [13] = assay: anti-filarial Activity was measured against Brugia pahangi in jirds at 6.25 mg/kg/day(5 days) dose; assay type: functional; in short: as §1
Acanthocheilonema viteae [14] = assay: anti-filarial Activity was measured against Acanthocheilonema viteae in jirds at 1.56 mg/kg/day(5 days) dose; assay type: functional; in short: as §1
Acanthocheilonema viteae [15] = assay: anti-filarial Activity was measured against Acanthocheilonema viteae in jirds at 75 mg/kg/day(5 days) dose; assay type: functional; in short: as §1
Brugia pahangi [16] = assay: anti-filarial Activity was measured against Brugia pahangi in jirds at 75 mg/kg/day(5 days) dose; assay type: functional; in short: as §1
Brugia pahangi [17] = assay: anti-filarial Activity was measured against Brugia pahangi in jirds at 100 mg/kg/day(5 days) dose;toxic; assay type: functional, organism-based; in short: as §1

Row | Compound | Suppression (Acanthocheilonema viteae [1]) [%] | Suppression (Brugia pahangi [2]) [%] | Suppression (Acanthocheilonema viteae [3]) [%] | Suppression (Brugia pahangi [4]) [%] | Suppression (Acanthocheilonema viteae [5]) [%] | Suppression (Brugia pahangi [7]) [%] | Suppression (Acanthocheilonema viteae [10]) [%] | Suppression (Brugia pahangi [11]) [%] | also measured
1 | C/C(=N\N=C(/S)Nc1c(N)c2ccccc2c2ccccc12)c1ccccn1 | 23 | 5 | 23 | 33 |  |  |  |  | 
2 | C/C(=N\N=C(/S)Nc1ccc(N)cc1)c1ccccn1 |  |  | 34 | 39 | 9 | 5 |  |  | Suppression (Brugia pahangi [6]): 60%; Suppression (Acanthocheilonema viteae [8]): 25%
3 | C/C(=N\NC(=S)N1CCCC1)c1ccccn1 |  |  |  |  |  |  | 31 | 86 | Suppression (Brugia pahangi [9]): 46%
4 | C/C(=N\NC(=S)N1CCN(c2ccccn2)CC1)c1ccccn1 |  |  |  |  |  |  |  |  | Suppression (Acanthocheilonema viteae [12]): 100%; Suppression (Brugia pahangi [13]): -5%; Suppression (Acanthocheilonema viteae [14]): 40%
5 | C/C(=N\N=C(/S)N1CCN(c2ccc(Cl)cc2)CC1)c1ccccn1 |  |  | 85 | 14 |  | 6 |  |  | 
6 | C/C(=N\N=C(/S)Nc1cc2ccccc2cc1N)c1ccccn1 | 4 |  | 37 | 49 |  |  |  |  | 
7 | C/C(=N\N=C(/S)N1CCCCC1)c1ccccn1 |  |  |  |  |  |  | 14 | 65 | Suppression (Acanthocheilonema viteae [12]): 25%; Suppression (Brugia pahangi [13]): 18%
8 | C/C(=N\NC(S)=Nc1ccccc1N)c1ccccn1.Cl.Cl | 100 | 100 | 100 | 100 | 100 | 100 | 36 | 29 | 
9 | C/C(=N\N=C(/S)Nc1cccc(N)c1)c1ccccn1 |  |  | 43 | 17 |  |  |  |  | 
10 | C/C(=N\N=C(/S)Nc1ccc(C)cc1N)c1ccccn1 | 75 | 100 | 72 | 100 | 44 | 29 |  |  | Suppression (Acanthocheilonema viteae [15]): 72%; Suppression (Brugia pahangi [16]): 100%
11 | C/C(=N\N=C(/S)N1CCCCCCCC1)c1ccccn1 | 74 | 16 |  |  |  |  |  |  | 
12 | C/C(=N\NC(=S)Nc1ccccc1)c1ccccn1 | 25 | 97 |  |  | 44 | 17 |  |  | 
13 | C/C(=N\N=C(/S)NCCN)c1ccccn1 |  |  |  |  | 72 | 26 | -40 | -3 | 
14 | C/C(=N\NC(N)=S)c1ccccn1 |  |  |  |  |  |  | 42 | 53 | Suppression (Brugia pahangi [17]): Toxic; Suppression (Brugia pahangi [9]): 41%; Suppression (Acanthocheilonema viteae [14]): 60%
15 | C/C(=N\N=C(/S)Nc1ccccc1N)c1ccccc1 |  |  | 9 | 15 | 15 | 6 |  |  | Suppression (Brugia pahangi [6]): 71%; Suppression (Acanthocheilonema viteae [8]): 19%
16 | C/C(=N\N=C(/S)Nc1cccc(N)n1)c1ccccn1 | 14 | 5 | 14 | 55 |  |  |  |  | 
